Test results: ChEMBL document CHEMBL1129032, “Synthesis and phospholipase A2 inhibitory activity of thielocin B3 derivatives” (J Med Chem, 1996); call rule not given here

Key:
Phospholipase A2 = Phospholipase A2 (Homo sapiens, UniProt P04054); assay: In vitro inhibition of human recombinant secretory Phospholipase A2 (group I).
In short: (§1)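 PLA2 enzymes: recombinant human group I or II, or group II purified from rat platelets (single ~14 kDa band on SDS-PAGE). Substrate was 1-palmitoyl-2-[1-14C]linoleoyl-PE diluted with egg-yolk PE to 2000 dpm/nmol. Reaction started by adding enzyme, adjusted so hydrolysis stayed below 20%. Compounds in DMSO (2% final) against a DMSO control. IC50 read graphically from % inhibition vs log concentration, three independent experiments in duplicate.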

[1] = biological target: T1, Phospholipase A2, membrane associated (Rattus norvegicus, UniProt P14423); assay: In vitro inhibition of rat secretory Phospholipase A2 (group II).; in short: as §1
T1 sequence (P14423 whole entry): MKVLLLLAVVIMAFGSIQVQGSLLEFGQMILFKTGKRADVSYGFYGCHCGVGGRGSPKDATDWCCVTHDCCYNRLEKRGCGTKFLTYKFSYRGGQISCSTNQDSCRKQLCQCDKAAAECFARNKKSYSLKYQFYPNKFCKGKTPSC

[2] = biological target: T2, Phospholipase A2, membrane associated (Homo sapiens, UniProt P14555); assay: In vitro inhibition of human recombinant secretory Phospholipase A2 (group II).; in short: as §1
T2 sequence (P14555 whole entry): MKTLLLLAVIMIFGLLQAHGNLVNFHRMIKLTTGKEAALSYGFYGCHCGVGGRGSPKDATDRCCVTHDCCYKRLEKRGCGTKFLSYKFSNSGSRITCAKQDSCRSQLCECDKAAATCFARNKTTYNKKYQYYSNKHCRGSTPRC

Rattus norvegicus [3] = species: Rattus norvegicus; assay: Inhibition of A-23187 stimulated Thromboxane B2 production from rat platelets by 10 uM.; type: functional; set-up: scale not given: the % may be the effect or the level left
In short: (§2)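 Rat platelets from citrate-dextrose blood with PGE1 were sedimented and labelled with [3H]AA (20 µCi/mL, 2.0 h, room temperature), gel-filtered, and used at 5 × 10^8 cells/mL. Stimulation used A23187 2 µM (DMSO 0.4%) plus compound (DMSO 0.2%), stopped with 0.1 N HCl. [3H]AA and [3H]TXB2 were separated by TLC and counted. Result given as % of A23187-induced increase over DMSO control, mean ± SEM of three experiments.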

Rattus norvegicus [4] = species: Rattus norvegicus; assay: Inhibition of A-23187 stimulated Arachidonic acid production from rat platelets by 10 uM.; type: functional; set-up: scale not given: the % may be the effect or the level left; in short: as §2
[5] = biological target: T2, Phospholipase A2, membrane associated; assay: In vitro inhibition of human recombinant secretory Phospholipase A2 (group II); No inhibition.; in short: as §1
[6] = biological target: T1, Phospholipase A2, membrane associated; assay: In vitro inhibition of rat secretory Phospholipase A2 (group II); No inhibition.; in short: as §1

Chain of Phospholipase A2 (P04054 whole entry): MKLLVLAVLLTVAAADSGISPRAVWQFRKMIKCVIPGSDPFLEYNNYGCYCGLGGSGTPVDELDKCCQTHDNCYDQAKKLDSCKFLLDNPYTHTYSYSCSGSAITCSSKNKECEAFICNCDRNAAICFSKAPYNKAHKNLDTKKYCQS

Compound | IC50 (Phospholipase A2) | IC50 [1] | IC50 [2] | IC50 [5] | IC50 [6] | Activity (Rattus norvegicus [3]) | Activity (Rattus norvegicus [4])
COc1c(C)c(OC)c(C(=O)Oc2c(C)c(C)c(C(=O)Oc3c(C)c(C)c(C(=O)O)c(OC)c3C)c(OC)c2C)c(C)c1Cc1c(C)c(C(=O)Oc2c(C)c(C)c(C(=O)Oc3c(C)c(C)c(C(=O)O)c(OC)c3C)c(OC)c2C)c(OC)c(C)c1OC | > 100 µM | 130 nM | 190 nM |  |  |  | 
COc1c(C)c(OC)c(C(=O)O)c(C)c1Cc1c(C)c(C(=O)Oc2c(C)c(C)c(C(=O)Oc3c(C)c(C)c(C(=O)O)c(OC)c3C)c(OC)c2C)c(OC)c(C)c1OC | > 100 µM | 3000 nM | 3000 nM |  |  |  | 
CCN(CC)CCCC(C)Nc1c2ccc(Cl)cc2nc2ccc(OC)cc12 (stereo not drawn) [QUINACRINE] |  | 320000 nM | 76000 nM |  |  |  | 
COc1c(C)c(OC(=O)c2c(C)c(C)c(OC(=O)c3cccc(C(=O)Oc4c(C)c(C)c(C(=O)Oc5c(C)c(C)c(C(=O)O)c(OC)c5C)c(OC)c4C)c3)c(C)c2OC)c(C)c(C)c1C(=O)O | > 100 µM | 120 nM | 230 nM |  |  | 0.1% | 49.2%
Cc1c(O)c(Cc2c(C)c(C(=O)Oc3c(C)c(C)c(C(=O)Oc4c(C)c(C)c(C(=O)O)c(O)c4C)c(O)c3C)c(O)c(C)c2O)c(C)c(C(=O)Oc2c(C)c(C)c(C(=O)Oc3c(C)c(C)c(C(=O)O)c(O)c3C)c(O)c2C)c1O | > 100 µM | 950 nM | 2400 nM |  |  |  | 
COc1ccc(Oc2ccc(OC)c(C(=O)Oc3c(C)c(C)c(C(=O)O)c(OC)c3C)c2)cc1C(=O)Oc1c(C)c(C)c(C(=O)O)c(OC)c1C | > 100 µM | 3400 nM | 75000 nM |  |  |  | 
CC1=C(CC/C(C)=C/CCC2=CC[C@H](C3=CC(=O)O[C@H]3O)O[C@H]2O)C(C)(C)CCC1 [MANOALIDE] |  | 2000 nM | 1500 nM |  |  |  | 
COc1ccc(Sc2ccc(OC)c(C(=O)Oc3c(C)c(C)c(C(=O)Oc4c(C)c(C)c(C(=O)O)c(OC)c4C)c(OC)c3C)c2)cc1C(=O)O | 100 µM | 2100 nM | 4100 nM |  |  |  | 
COc1c(C)c(OC(=O)c2c(C)c(C)c(OC(=O)c3cc(=O)cc(C(=O)Oc4c(C)c(C)c(C(=O)Oc5c(C)c(C)c(C(=O)O)c(OC)c5C)c(OC)c4C)o3)c(C)c2OC)c(C)c(C)c1C(=O)O | 100 µM | 880 nM | 5800 nM |  |  | 46.3% | 55.2%
COc1ccc(Sc2ccc(OC)c(C(=O)Oc3c(C)c(C)c(C(=O)O)c(OC)c3C)c2)cc1C(=O)Oc1c(C)c(C)c(C(=O)O)c(OC)c1C | > 100 µM | 2500 nM | 4800 nM |  |  |  | 
COc1c(C)c(OC(=O)c2c(C)c(C)c(OC(=O)C3=C(C)[C@@](C)(O)C4(O)Oc5c(C)c(OC)c(C(=O)Oc6c(C)c(C)c(C(=O)O)c(OC)c6C)c(C)c5C[C@@]4(C)C3=O)c(C)c2OC)c(C)c(C)c1C(=O)O (stereo partly drawn) [THIELOCIN A1] | 135 µM | 3.3 nM | 12000 nM |  |  |  | 
COc1c(C)c(OC(=O)c2c(C)c(C)c(OC(=O)/C=C/C(=O)Oc3c(C)c(C)c(C(=O)Oc4c(C)c(C)c(C(=O)O)c(OC)c4C)c(OC)c3C)c(C)c2OC)c(C)c(C)c1C(=O)O | > 100 µM | 330 nM | 2200 nM |  |  | 65.8% | 70.7%
COc1ccc(Sc2ccc(OC)c(C(=O)Oc3c(C)c(C)c(C(=O)Oc4c(C)c(C)c(C(=O)OCOC(=O)C(C)(C)C)c(OC)c4C)c(OC)c3C)c2)cc1C(=O)Oc1c(C)c(C)c(C(=O)Oc2c(C)c(C)c(C(=O)OCOC(=O)C(C)(C)C)c(OC)c2C)c(OC)c1C | > 100 µM |  |  | Not Active | Not Active |  | 

Further lines, with some results ahead:

IC50 (Phospholipase A2) | IC50 [1] | IC50 [2] | IC50 [5] | IC50 [6] | Compound | Activity (Rattus norvegicus [3]) | Activity (Rattus norvegicus [4])
18 µM | 12 nM | 76 nM |  |  | COc1c(C)c(OC(=O)c2c(C)c(C)c(OC(=O)c3c(C)cc(O)c(Cc4c(C)c(C(=O)Oc5c(C)c(C)c(C(=O)Oc6c(C)c(C)c(C(=O)O)c(OC)c6C)c(OC)c5C)c(O)c(C)c4O)c3O)c(C)c2OC)c(C)c(C)c1C(=O)O [THIELOCIN B3] | 43.7% | 60.3%
90 µM | 4600 nM | 2800 nM |  |  | COc1c(C)c(OC)c(C(=O)Oc2c(C)c(C)c(C(=O)O)c(OC)c2C)c(C)c1Cc1c(C)c(C(=O)Oc2c(C)c(C)c(C(=O)O)c(OC)c2C)c(OC)c(C)c1OC |  | 
60 µM | 40 nM | 940 nM |  |  | COc1c(C)c(OC(=O)c2c(C)c(C)c(OC(=O)CCC(=O)Oc3c(C)c(C)c(C(=O)Oc4c(C)c(C)c(C(=O)O)c(OC)c4C)c(OC)c3C)c(C)c2OC)c(C)c(C)c1C(=O)O |  | 
6.6 µM | 35 nM | 240 nM |  |  | COc1cc(OC)c(C(=O)Oc2c(C)c(C)c(C(=O)Oc3c(C)c(C)c(C(=O)O)c(OC)c3C)c(OC)c2C)cc1Oc1cc(C)c(OC)c(C(=O)Oc2c(C)c(C)c(C(=O)Oc3c(C)c(C)c(C(=O)O)c(OC)c3C)c(OC)c2C)c1 | 0% | 19.7%
6.5 µM | 42 nM | 100 nM |  |  | COc1ccc(Oc2ccc(OC)c(C(=O)Oc3c(C)c(C)c(C(=O)Oc4c(C)c(C)c(C(=O)O)c(OC)c4C)c(OC)c3C)c2)cc1C(=O)Oc1c(C)c(C)c(C(=O)Oc2c(C)c(C)c(C(=O)O)c(OC)c2C)c(OC)c1C | 0% | 9%
9 µM | 50 nM | 69 nM |  |  | COc1ccc(S(=O)(=O)c2ccc(OC)c(C(=O)Oc3c(C)c(C)c(C(=O)Oc4c(C)c(C)c(C(=O)O)c(OC)c4C)c(OC)c3C)c2)cc1C(=O)Oc1c(C)c(C)c(C(=O)Oc2c(C)c(C)c(C(=O)O)c(OC)c2C)c(OC)c1C |  | 
55 µM | 49 nM | 130 nM |  |  | COc1ccc(Sc2ccc(OC)c(C(=O)Oc3c(C)c(C)c(C(=O)Oc4c(C)c(C)c(C(=O)O)c(OC)c4C)c(OC)c3C)c2)cc1C(=O)Oc1c(C)c(C)c(C(=O)Oc2c(C)c(C)c(C(=O)O)c(OC)c2C)c(OC)c1C | 0% | 2.8%
60 µM | 360 nM | 840 nM |  |  | COc1c(C)c(OC(=O)c2c(C)c(C)c(OC(=O)c3c(C)c(CN[C@@H](C)c4ccccc4)c(O)c(C)c3O)c(C)c2OC)c(C)c(C)c1C(=O)O |  | 
11 µM | 120 nM | 260 nM |  |  | COc1ccc([S+]([O-])c2ccc(OC)c(C(=O)Oc3c(C)c(C)c(C(=O)Oc4c(C)c(C)c(C(=O)O)c(OC)c4C)c(OC)c3C)c2)cc1C(=O)Oc1c(C)c(C)c(C(=O)Oc2c(C)c(C)c(C(=O)O)c(OC)c2C)c(OC)c1C |  | 
